From ChEMBL document CHEMBL1136882, “Mechanism-based inhibitors of serine proteases with high selectivity through optimization of S' subsite binding” (Bioorg Med Chem, 2009)
Active and inactive are the calls of the source. No cut-off for these calls is given here.

Legend:
[1] = biological target: T1, Myeloblastin (Homo sapiens) (UniProt P24158); experiment: Inhibition of human PR3 at inhibitor to enzyme ratio of 500 after 30 mins
T1 sequence (whole entry): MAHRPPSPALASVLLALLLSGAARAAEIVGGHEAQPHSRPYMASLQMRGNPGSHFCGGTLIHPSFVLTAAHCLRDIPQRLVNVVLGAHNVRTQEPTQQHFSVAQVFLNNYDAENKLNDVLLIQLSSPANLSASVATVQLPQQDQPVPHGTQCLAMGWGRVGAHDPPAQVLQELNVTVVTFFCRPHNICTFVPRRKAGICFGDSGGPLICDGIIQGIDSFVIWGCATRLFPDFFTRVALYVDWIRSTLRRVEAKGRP
Outline: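 PR3 (34.5 nM final, from 0.1 M phosphate pH 6.50 stock) preincubated 30 min with inhibitor at [I]/[E] 500 (8.62 μM final). Buffer 0.1 M HEPES/0.5 M NaCl pH 7.25 with DMSO and DTNB. Substrate Boc-Ala-Ala-NVa-SBzl; absorbance read at 410 nm for 2 min. % remaining activity = (v/v0)×100 against a DMSO-only run; duplicate or triplicate.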

[2] = biological target: T2, Neutrophil elastase (Homo sapiens) (UniProt P08246); experiment: Inhibition of human neutrophil elastase assessed as ratio of observed rate constant to drug concentration by incubation method; set-up: unit not given here
T2 sequence (whole entry): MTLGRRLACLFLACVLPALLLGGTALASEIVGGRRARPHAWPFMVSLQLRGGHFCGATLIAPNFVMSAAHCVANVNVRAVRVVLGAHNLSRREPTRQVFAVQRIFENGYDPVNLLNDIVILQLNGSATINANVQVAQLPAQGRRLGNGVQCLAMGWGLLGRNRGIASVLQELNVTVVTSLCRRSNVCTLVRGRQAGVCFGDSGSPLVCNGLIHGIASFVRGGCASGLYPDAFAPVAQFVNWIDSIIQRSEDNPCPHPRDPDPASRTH
Outline: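 HNE incubated with excess inhibitor in 0.1 M HEPES/0.5 M NaCl pH 7.25 with DMSO in a constant-temperature bath (stocks: 70 μM enzyme, 3.5 mM inhibitor). Aliquots taken over time and assayed with MeOSuc-AAPV-pNA, read at 410 nm for 60 s. kobs taken from ln([E]t/[E]0) = −kobs·t; reported as kobs/[I].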

[3] = biological target: T2, Neutrophil elastase (Homo sapiens); experiment: Inhibition of human neutrophil elastase at inhibitor to enzyme ratio of 500 after 30 mins
Outline: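 HNE treated with inhibitor for 30 min at [I]/[E] ratio 500. Residual activity then measured with MeOSuc-AAPV-pNA in 0.1 M HEPES/0.5 M NaCl pH 7.25, reading absorbance at 410 nm.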

[4] = biological target: T2, Neutrophil elastase (Homo sapiens); experiment: Irreversible inhibition of human neutrophil elastase at 37 uM; conditions: TDE = time-dependent effect
Outline: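 Inhibitor (37 μM) incubated with HNE (700 nM) in 0.1 M HEPES/0.5 M NaCl pH 7.25, 1% DMSO. Aliquots taken over time and assayed with MeOSuc-AAPV-pNA at 410 nm. Results plotted as percent remaining activity versus time.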

[5] = biological target: T2, Neutrophil elastase (Homo sapiens); experiment: Inhibition of human neutrophil elastase assessed as ratio of kinact to Ki by progressive curve method
Outline: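 Progress curves run with 10 nM HNE and 105 μM MeOSuc-AAPV-pNA in 0.1 M HEPES/0.5 M NaCl pH 7.25, 2.5% DMSO, over several [I]/[E] ratios. p-Nitroaniline release followed continuously at 410 nm. kobs obtained by nonlinear fit of A vs t; kobs/[I] corrected for substrate concentration to give kinact/KI. Duplicate determinations.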

inhibition [1]	Ratio [2]	inhibition [3]	Activity [4]	Ratio [5]	Structure (SMILES)
inactive	300	Active			CCC[C@H]1C(=O)N(C(CCC(=O)OC)Sc2ccc(NC(=O)CCC(=O)O)cc2)S(=O)(=O)N1C (stereo partly drawn)
inactive		Active	tde	4580	COC(=O)CCC(Sc1ccc(Cl)cc1)N1C(=O)[C@H](CC(C)C)N(C)S1(=O)=O (stereo partly drawn)
inactive	150	Active			CCC[C@H]1C(=O)N(C(CCC(=O)OC)Sc2ccc(NC(=O)NCCc3ccccc3)cc2)S(=O)(=O)N1C (stereo partly drawn)
inactive	320	Active			CCC[C@H]1C(=O)N(C(CCC(=O)OC)Sc2ccc(F)cc2)S(=O)(=O)N1C (stereo partly drawn)
inactive	260	Active			CCC[C@H]1C(=O)N(C(CCC(=O)OC)Sc2ccc(NC(=O)c3ccccc3C(=O)O)cc2)S(=O)(=O)N1C (stereo partly drawn)
inactive	110	Active			CCC[C@H]1C(=O)N(C(CCC(=O)OC)Sc2ccc(N)cc2)S(=O)(=O)N1C (stereo partly drawn)
inactive	170	Active			CCC[C@H]1C(=O)N(C(CCC(=O)OC)Sc2ccc(NC(=O)OC(C)(C)C)cc2)S(=O)(=O)N1C (stereo partly drawn)
inactive	70	Active			CCC[C@H]1C(=O)N(C(CCC(=O)OC)Sc2ccc(OC)cc2)S(=O)(=O)N1C (stereo partly drawn)
inactive	20	Active			CCC[C@H]1C(=O)N(C(CCC(=O)OC)Sc2ccc(Cl)cc2)S(=O)(=O)N1C (stereo partly drawn)
